Measurements as given in ChEMBL document CHEMBL1158565, “Antagonism of 4-substituted 1,4-dihydropyridine-3,5-dicarboxylates toward voltage-dependent L-type Ca2+ channels Ca V 1.3 and Ca V 1.2” (Bioorg Med Chem, 2010).
Each block holds one molecule with its values, some of them ahead of it.

How the values were obtained:
[1] = target: T1, Voltage-dependent L-type calcium channel subunit alpha-1C (Oryctolagus cuniculus, UniProt P15381); test: Antagonist activity at rabbit Cav1.2 expressed in tsA201 cells assessed as inhibition of voltage pulse-induced calcium current at 200 nM by whole-cell patch-clamp recording
T1 sequence (P15381 whole entry): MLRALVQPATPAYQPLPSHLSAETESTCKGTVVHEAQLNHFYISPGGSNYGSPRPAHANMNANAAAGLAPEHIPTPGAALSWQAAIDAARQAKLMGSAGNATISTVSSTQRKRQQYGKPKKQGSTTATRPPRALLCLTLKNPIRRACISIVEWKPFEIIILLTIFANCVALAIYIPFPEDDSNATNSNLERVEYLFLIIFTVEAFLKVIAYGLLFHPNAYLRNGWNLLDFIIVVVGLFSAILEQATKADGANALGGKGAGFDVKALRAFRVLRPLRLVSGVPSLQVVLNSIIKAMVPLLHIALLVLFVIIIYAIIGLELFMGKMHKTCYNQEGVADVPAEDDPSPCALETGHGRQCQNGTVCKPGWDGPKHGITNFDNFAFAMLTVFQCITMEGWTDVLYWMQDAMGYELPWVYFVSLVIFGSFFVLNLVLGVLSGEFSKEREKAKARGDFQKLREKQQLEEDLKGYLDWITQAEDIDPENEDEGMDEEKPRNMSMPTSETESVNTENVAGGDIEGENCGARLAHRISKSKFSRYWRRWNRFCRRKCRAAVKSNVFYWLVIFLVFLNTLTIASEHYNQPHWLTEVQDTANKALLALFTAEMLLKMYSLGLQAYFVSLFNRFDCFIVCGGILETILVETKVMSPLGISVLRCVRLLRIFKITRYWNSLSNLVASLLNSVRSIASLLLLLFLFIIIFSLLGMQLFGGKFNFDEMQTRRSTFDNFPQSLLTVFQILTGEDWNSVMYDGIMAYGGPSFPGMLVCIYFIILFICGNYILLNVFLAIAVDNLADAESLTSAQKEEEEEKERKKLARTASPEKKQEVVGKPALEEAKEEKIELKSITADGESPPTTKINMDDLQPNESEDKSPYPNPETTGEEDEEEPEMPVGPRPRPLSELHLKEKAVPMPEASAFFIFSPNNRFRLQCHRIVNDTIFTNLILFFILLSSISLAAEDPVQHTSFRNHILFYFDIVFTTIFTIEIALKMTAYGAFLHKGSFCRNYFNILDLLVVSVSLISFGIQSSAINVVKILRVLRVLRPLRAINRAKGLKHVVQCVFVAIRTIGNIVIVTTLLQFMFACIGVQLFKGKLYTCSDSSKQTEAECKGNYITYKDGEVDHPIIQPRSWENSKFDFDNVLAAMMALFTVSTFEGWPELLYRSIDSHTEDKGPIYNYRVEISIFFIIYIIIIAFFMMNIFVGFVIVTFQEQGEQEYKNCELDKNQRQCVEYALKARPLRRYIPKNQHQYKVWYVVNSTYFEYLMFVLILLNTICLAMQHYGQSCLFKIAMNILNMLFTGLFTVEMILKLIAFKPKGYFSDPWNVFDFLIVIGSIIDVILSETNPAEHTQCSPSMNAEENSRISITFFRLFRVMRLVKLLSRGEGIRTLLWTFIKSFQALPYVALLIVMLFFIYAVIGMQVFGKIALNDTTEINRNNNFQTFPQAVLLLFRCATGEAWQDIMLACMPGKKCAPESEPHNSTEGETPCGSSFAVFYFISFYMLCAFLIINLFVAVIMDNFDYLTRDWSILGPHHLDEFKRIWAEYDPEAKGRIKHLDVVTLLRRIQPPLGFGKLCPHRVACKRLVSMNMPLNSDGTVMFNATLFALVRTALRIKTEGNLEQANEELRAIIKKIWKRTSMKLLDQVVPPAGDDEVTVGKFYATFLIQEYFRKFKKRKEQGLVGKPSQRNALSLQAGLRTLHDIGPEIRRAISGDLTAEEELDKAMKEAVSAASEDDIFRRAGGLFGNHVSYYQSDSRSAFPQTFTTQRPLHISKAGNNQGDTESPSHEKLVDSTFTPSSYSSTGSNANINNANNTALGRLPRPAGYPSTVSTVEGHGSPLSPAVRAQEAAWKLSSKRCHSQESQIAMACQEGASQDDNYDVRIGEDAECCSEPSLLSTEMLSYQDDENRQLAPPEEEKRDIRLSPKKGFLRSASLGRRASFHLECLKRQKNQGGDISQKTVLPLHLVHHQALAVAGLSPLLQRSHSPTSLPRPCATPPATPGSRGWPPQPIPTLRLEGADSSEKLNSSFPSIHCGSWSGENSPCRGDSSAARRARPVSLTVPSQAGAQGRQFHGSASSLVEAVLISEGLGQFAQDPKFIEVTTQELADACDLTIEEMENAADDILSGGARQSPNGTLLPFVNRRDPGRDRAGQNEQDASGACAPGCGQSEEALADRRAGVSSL

[2] = Selectivity ratio of antagonist activity at rat Cav1.3 to antagonist activity at rabbit Cav1.2 at 200 nM; type: functional
How it was run: (§1)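 Percent inhibition of Cav1.3 current was divided by that of Cav1.2 at the same concentration. Currents were from whole-cell patch clamp in transiently transfected tsA201 cells: Ba2+ bath, pH 7.4, steps from -60 mV, about 22 °C.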

[3] = target: Voltage-dependent L-type calcium channel subunit alpha-1D (Rattus norvegicus) (UniProt P27732); test: Antagonist activity at rat Cav1.3 expressed in HEK293 cells assessed as inhibition of voltage pulse-induced calcium current at 200 nM by whole-cell patch-clamp recording
Voltage-dependent L-type calcium channel subunit alpha-1D (Rattus norvegicus), sequence (P27732 whole entry, the tested form may be a part): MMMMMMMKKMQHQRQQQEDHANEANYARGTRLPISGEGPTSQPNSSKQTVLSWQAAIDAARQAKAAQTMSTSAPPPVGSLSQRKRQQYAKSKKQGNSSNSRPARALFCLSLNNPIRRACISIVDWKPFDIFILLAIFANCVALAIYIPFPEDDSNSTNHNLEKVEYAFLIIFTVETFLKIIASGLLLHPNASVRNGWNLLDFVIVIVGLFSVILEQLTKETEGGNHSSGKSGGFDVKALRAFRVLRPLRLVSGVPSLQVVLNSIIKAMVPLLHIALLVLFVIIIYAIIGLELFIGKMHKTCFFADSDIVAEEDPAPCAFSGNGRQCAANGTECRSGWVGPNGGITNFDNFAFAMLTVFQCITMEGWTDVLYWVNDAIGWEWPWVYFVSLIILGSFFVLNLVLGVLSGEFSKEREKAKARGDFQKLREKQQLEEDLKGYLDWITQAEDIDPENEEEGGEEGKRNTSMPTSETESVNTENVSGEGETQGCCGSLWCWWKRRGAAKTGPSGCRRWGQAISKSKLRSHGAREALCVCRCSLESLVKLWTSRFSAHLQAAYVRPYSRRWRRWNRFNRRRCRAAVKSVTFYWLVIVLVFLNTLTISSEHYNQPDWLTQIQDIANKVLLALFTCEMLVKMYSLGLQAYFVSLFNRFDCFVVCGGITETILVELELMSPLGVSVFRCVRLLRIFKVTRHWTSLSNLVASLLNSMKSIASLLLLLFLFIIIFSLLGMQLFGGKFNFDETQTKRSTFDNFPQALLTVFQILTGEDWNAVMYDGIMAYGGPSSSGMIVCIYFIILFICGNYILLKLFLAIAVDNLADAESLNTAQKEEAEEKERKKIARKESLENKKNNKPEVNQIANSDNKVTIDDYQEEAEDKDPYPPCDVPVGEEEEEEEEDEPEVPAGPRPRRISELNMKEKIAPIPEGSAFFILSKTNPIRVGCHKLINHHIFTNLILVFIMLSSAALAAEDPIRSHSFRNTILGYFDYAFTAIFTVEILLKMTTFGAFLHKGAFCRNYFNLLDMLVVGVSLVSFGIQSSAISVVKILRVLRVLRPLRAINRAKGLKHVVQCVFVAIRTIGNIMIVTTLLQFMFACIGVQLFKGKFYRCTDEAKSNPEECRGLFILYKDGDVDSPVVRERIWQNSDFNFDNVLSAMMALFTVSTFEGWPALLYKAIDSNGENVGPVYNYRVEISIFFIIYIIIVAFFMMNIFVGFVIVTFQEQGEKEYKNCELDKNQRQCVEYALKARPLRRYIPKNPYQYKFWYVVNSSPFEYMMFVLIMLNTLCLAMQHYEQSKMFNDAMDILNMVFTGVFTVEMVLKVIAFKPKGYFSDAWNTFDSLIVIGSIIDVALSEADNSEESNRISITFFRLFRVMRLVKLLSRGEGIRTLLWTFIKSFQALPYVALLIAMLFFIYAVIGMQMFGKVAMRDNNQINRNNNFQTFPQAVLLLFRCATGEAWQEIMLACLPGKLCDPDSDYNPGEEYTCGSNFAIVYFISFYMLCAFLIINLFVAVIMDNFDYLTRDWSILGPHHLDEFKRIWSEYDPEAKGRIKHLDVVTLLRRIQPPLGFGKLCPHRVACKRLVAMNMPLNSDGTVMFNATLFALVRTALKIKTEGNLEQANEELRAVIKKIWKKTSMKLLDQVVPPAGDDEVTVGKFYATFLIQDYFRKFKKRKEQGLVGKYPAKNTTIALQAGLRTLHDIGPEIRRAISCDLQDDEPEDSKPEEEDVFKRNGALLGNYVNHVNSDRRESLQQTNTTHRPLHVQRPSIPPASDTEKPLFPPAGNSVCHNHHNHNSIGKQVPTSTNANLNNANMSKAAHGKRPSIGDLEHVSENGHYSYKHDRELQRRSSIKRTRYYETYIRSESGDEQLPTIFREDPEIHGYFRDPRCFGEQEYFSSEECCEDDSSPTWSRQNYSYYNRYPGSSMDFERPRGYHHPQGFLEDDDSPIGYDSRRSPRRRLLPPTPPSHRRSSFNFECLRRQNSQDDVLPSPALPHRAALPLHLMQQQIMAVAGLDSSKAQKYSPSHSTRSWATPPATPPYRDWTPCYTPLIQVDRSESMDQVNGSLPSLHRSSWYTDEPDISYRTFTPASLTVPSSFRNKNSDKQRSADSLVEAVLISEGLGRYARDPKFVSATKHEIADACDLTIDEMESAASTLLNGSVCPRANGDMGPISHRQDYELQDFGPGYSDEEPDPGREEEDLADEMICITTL

[4] = target: T1, Voltage-dependent L-type calcium channel subunit alpha-1C; test: Antagonist activity at rabbit Cav1.2 expressed in tsA201 cells assessed as inhibition of voltage pulse-induced calcium current at 1000 nM by whole-cell patch-clamp recording
[5] = target: T1, Voltage-dependent L-type calcium channel subunit alpha-1C; test: Antagonist activity at rabbit Cav1.2 expressed in HEK293 cells assessed as inhibition of voltage pulse-induced calcium current at 1000 nM by FLIPR calcium 4 assay; type: functional, cell-based
[6] = target: T1, Voltage-dependent L-type calcium channel subunit alpha-1C; test: Antagonist activity at rabbit Cav1.2 expressed in tsA201 cells assessed as inhibition of voltage pulse-induced calcium current at 10 nM by whole-cell patch-clamp recording
[7] = target: Voltage-dependent L-type calcium channel subunit alpha-1D (Rattus norvegicus) (UniProt P27732); test: Antagonist activity at rat Cav1.3 expressed in HEK293 cells assessed as inhibition of voltage pulse-induced calcium current at 10 nM by FLIPR calcium 4 assay; type: functional, cell-based; conditions: in the assay text read “by whole-cell patch-clamp recording” for “by FLIPR calcium 4 assay”
How it was run: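 Whole-cell patch clamp on tsA201 cells transiently cotransfected with rabbit Cav1.2 α1C or rat Cav1.3 α1D, Cavβ3 and Cavα2δ-1 (1:1:1) plus GFP. GFP cells were recorded after replating at 48 h. Bath (mM): 110 NaCl, 1 MgCl2, 10 BaCl2, 10 HEPES, 10 glucose, 20 CsCl, pH 7.4. Compound was diluted from DMSO stock and perfused. Pulses ran from -60 mV to +10 or 0 mV with tetrodotoxin at about 22 °C. Read-out was percent current inhibition.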

[8] = Selectivity ratio of antagonist activity at rat Cav1.3 to antagonist activity at rabbit Cav1.2 at 10 nM; type: functional
How it was run: as §1

[9] = Selectivity ratio of antagonist activity at rat Cav1.3 to antagonist activity at rabbit Cav1.2 at 500 nM; type: functional
How it was run: as §1

[10] = target: T1, Voltage-dependent L-type calcium channel subunit alpha-1C; test: Antagonist activity at rabbit Cav1.2 expressed in tsA201 cells assessed as inhibition of voltage pulse-induced calcium current at 500 nM by whole-cell patch-clamp recording
[11] = target: Voltage-dependent L-type calcium channel subunit alpha-1D (Rattus norvegicus) (UniProt P27732); test: Antagonist activity at rat Cav1.3 expressed in tsA201 cells assessed as inhibition of voltage pulse-induced calcium current at 500 nM by whole-cell patch-clamp recording
[12] = target: Voltage-dependent L-type calcium channel subunit alpha-1D (Rattus norvegicus) (UniProt P27732); test: Antagonist activity at rat Cav1.3 expressed in HEK293 cells assessed as inhibition of voltage pulse-induced calcium current at 10 nM by whole-cell patch-clamp recording
[13] = Selectivity ratio of IC50 for Cav1.2 to IC50 for Cav1.3

inhibition [3]: 48%
SMILES: CCOC(=O)C1=C(C)N=C(C)/C(=C(/O)OCC)C1c1ccco1 (stereo unspecified)
inhibition at 0.2 µM [1]: 72% | Selectivity ratio [2]: 0.67

SMILES: CCOC(=O)C1=C(C)NC(C)=C(C(=O)OCC)C1c1ccc(OCc2ccc(Br)cc2)cc1
inhibition at 1 µM [4]: 38%

SMILES: CC1=C(C(=O)OC(C)(C)C)C(c2ccc([N+](=O)[O-])cc2)C(C(=O)OC(C)(C)C)=C(C)N1
inhibition at 1 µM [4]: 36%

SMILES: CCOC(=O)C1=C(C)N=C(C)/C(=C(/O)OCC)C1/C=C/c1ccccc1 (stereo unspecified)
inhibition at 1 µM [4]: 30%

inhibition [3]: 14%
SMILES: CCOC(=O)C1=C(C)N=C(C)/C(=C(/O)OCC)C1c1cccnc1 (stereo unspecified)
inhibition at 0.2 µM [1]: 25% | Selectivity ratio [2]: 0.56

SMILES: CCOC(=O)C1=C(C)NC(C)=C(C(=O)OCC)C1c1ccc(-c2cccs2)s1
inhibition at 1 µM [4]: 35%

SMILES: CCOC(=O)C1=C(C)NC(C)=C(C(=O)OCC)C1c1cc2cccc(C)c2nc1Cl
inhibition at 1 µM [4]: 12%

SMILES: CCOC(=O)C1=C(CC)NC(CC)=C(C(=O)OCC)C1c1ccc([N+](=O)[O-])cc1
inhibition at 1 µM [5]: 58%

SMILES: CCOC(=O)C1=C(C)NC(C)=C(C(=O)OCC)C1c1ccc([N+](=O)[O-])cc1
inhibition at 1 µM [4]: 48%

SMILES: CCOC(=O)C1=C(C)NC(C)=C(C(=O)OC)C1c1ccc([N+](=O)[O-])cc1 (stereo unspecified)
inhibition at 1 µM [4]: 48%

inhibition [3]: 41%
SMILES: CCOC(=O)C1=C(C)NC(C)=C(C(=O)OCC)C1c1ccc([N+](=O)[O-])o1
inhibition at 0.2 µM [1]: 43% | Selectivity ratio [2]: 0.95

SMILES: CCOC(=O)C1=C(CC)NC(C)=C(C(=O)OC)C1c1ccc([N+](=O)[O-])cc1 (stereo unspecified)
inhibition at 1 µM [4]: 28%

SMILES: CCOC(=O)C1=C(C)N(C)C(C)=C(C(=O)OCC)C1c1cccc([N+](=O)[O-])c1
inhibition at 1 µM [4]: 35%

inhibition [7]: 26%
SMILES: CCOC(=O)C1=C(C)NC(C)=C(C(=O)OC)C1c1ccccc1[N+](=O)[O-] (stereo unspecified)
inhibition at 0.01 µM [6]: 41% | Selectivity ratio [8]: 0.63

inhibition [3]: 44%
SMILES: CCOC(=O)C1=C(C)N=C(C)/C(=C(/O)OCC)C1c1cccc(OC)c1 (stereo unspecified)
inhibition at 0.2 µM [1]: 69% | Selectivity ratio [2]: 0.64

inhibition [11]: 43%
SMILES: CCOC(=O)C1=C(C)NC(C)=C(C(=O)OCC)C1c1cc2cc(Br)ccc2[nH]1
Selectivity ratio [9]: 1.03 | inhibition at 0.5 µM [10]: 42%

inhibition [3]: 84%
SMILES: CCOC(=O)C1=C(C)NC(C)=C(C(=O)OCC)C1c1cccc(C(F)(F)F)c1
inhibition at 0.2 µM [1]: 85% | Selectivity ratio [2]: 0.99

inhibition [12]: 43%
SMILES: CCOC(=O)C1=C(C)NC(C)=C(C(=O)OCC)C1c1cccc([N+](=O)[O-])c1
inhibition at 0.01 µM [6]: 32% | Selectivity ratio [8]: 1.34

SMILES: CCOC(=O)C1=C(C)NC(C)=C(C(=O)OCC)C1C(C)c1ccccc1 (stereo unspecified)
inhibition at 1 µM [4]: 28%

SMILES: COCCOC(=O)C1=C(C)NC(C)=C(C(=O)OC(C)C)C1c1cccc([N+](=O)[O-])c1 (stereo unspecified)
Ratio IC50 [13]: 20
